A selection: hits, their analogues and other compounds. The true share with any hit is near 4.5%.
MrgX1 PAM – positive allosteric modulators of MrgX1, primary screen, HEK293 cells, Fluo-4 calcium flux | hit rate 0.63% among 310,000 | FDSS; stronger effect = higher value | Mas-related G-protein coupled receptor member X1 (Homo sapiens), Q96LB2 | B-score at 10 µM | AID 588675, 2011;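 active = plate-corrected calcium response at least 3 library SD above typical, normal starting fluorescence, not activating the receptor alone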;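 also: compound read alongside a low EC10 to EC30 dose of BAM8-22 agonist; peak minus trough fluorescence over baseline measured at the second addition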
Target sequence (Q96LB2 whole entry, looked up): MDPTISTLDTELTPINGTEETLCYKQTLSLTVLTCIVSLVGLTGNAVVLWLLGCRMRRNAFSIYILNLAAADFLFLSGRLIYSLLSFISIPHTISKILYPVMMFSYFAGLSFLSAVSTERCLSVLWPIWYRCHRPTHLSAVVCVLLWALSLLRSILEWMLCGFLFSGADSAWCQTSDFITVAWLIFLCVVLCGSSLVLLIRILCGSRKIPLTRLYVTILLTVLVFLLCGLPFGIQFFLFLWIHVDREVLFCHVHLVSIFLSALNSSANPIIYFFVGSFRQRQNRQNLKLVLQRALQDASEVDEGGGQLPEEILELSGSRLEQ
MrgX1 antag – antagonists of human MrgX1 receptor, primary screen, HEK293 cells, Fluo-4 calcium flux. Mas-related G-protein coupled receptor member X1 (Homo sapiens), Q96LB2. BAM8-22 antagonism; stronger effect = lower value. B-score at 10 µM. hit rate 1.3% among 310,000. AID 588676, 2011;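 active = calcium-response B-score plate-corrected more than 3 library SD below zero, starting fluorescence within 5 deviations, no agonist response on first addition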;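 also: peak minus trough fluorescence over baseline after final BAM8-22 challenge near maximal dose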
MrgX1 ag – agonists of human MrgX1 receptor, primary screen, HEK293 cells, Fluo-4 calcium flux. hit rate 0.44% among 310,000. B-score at 10 µM. Mas-related G-protein coupled receptor member X1 (Homo sapiens), Q96LB2. Fluo-4 calcium fluorescence, agonist mode; stronger effect = higher value. AID 588627, 2011;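 active = calcium response B-score plate-corrected fluorescence ratio at least 3 library SD, with starting fluorescence B-score inside 5 SD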
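Material: MrgX1-expressing HEK293 cells; input: 15,000 cells per well; doses: test compound given as first of three sequential additions; schedule: overnight plating before 1 h dye loading; technique: Fluo-4 NW calcium-flux fluorescence, kinetic read; evaluation: baseline-normalised fluorescence change ratio, B-scored; control set: plate-wise positive and negative controls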
RGS4 block – RGS4 inhibitors, primary screen, cell-based, HEK293 M3R inducible RGS4, calcium flux; Regulator of G-protein signaling 4 (Homo sapiens), P49798; Fluo-4 calcium flux; stronger effect = higher value; triggered by carbachol at its EC20; B-score at 10 µM; hit rate 0.45% among 310,000; AID 463165, 2010;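 active = B-score, a plate-corrected calcium signal, over three deviations above library mean, with baseline fluorescence within five deviations of library mean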;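 also: RGS4 expression induced by doxycycline in cells with stable M3 receptor; B-score is computed from the integrated fluorescence ratio over baseline after carbachol; higher B-score means a larger calcium signal and so more RGS4 inhibition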
Target sequence (P49798 whole entry, looked up): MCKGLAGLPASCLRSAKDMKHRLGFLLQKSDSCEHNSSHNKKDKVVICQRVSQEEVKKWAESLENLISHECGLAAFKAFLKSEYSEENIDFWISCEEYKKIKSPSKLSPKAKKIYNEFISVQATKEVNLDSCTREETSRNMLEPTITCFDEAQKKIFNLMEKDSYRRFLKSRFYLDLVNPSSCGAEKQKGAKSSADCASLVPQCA
RGS4 pot – RGS4 potentiators or activators, primary screen, cell-based, HEK293 M3R inducible RGS4, calcium flux; hit rate 0.92% among 310,000; carbachol calcium flux Fluo4; stronger effect = lower value; AID 463111, 2010; B-score at 10 µM;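 active = B-score of the integrated calcium signal more than 4 SD below the library mean, with starting fluorescence not abnormally high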;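 also: negative B-score means reduced calcium response which marks RGS4 activation or potentiation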
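Detection: kinetic calcium fluorescence imaging with Fluo4-AM dye, 2 µM / Material: HEK293 cells with stable M3R and inducible RGS4 / Schedule: recording 10 s baseline at 1 Hz, 100 s post-agonist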
PHOSPHO1 block – PubChem AID 1565. Phosphoethanolamine/phosphocholine phosphatase (Homo sapiens), Q8TCT1. recombinant PHOSPHO1, absorbance phosphatase assay. inhibition, % at 13.3 µM. hit rate 1.1% among 290,000; in the data active = inhibition above about 60%
A number is an active result; – = inactive; · = not tested or not shown.

SMILES	MrgX1 PAM	MrgX1 antag	MrgX1 ag	RGS4 block	RGS4 pot	PHOSPHO1 block
CCCCN(C)CCN1C(=O)C2C(C(=O)Nc3cccc(OC)c3)C3C=CC2(O3)C1C(=O)NC1CCCCC1C (stereo not drawn)	–	–	–	–	–	–
CCOP(=O)(OCC)c1nc(-c2ccc(Br)cc2)oc1N1CCCCC1	–	–	–	–	–	·
Cc1ccc(S(=O)(=O)N2CCOC2CNC(=O)C(=O)NCC(C)C)cc1 (stereo not drawn)	–	–	–	–	–	62
Cc1cc(=O)oc2c3c(cc(OCC(=O)N[C@@H](Cc4ccccc4)C(=O)O)c12)OC(C)(C)CC3	–	–	–	–	–	–
Cc1ccc(NC(=O)C(C)OC(=O)c2ccc(NC(=O)CC#N)cc2)cc1S(=O)(=O)N1CCOCC1 (stereo not drawn)	–	-4.54	–	–	–	·
CCOC(=O)c1sc(NC(=O)CSc2nnc(Cc3ccccc3)o2)c(C#N)c1C	–	–	–	–	–	86
Cc1ccc(C)c(-n2c(N)c(C(N)=O)sc2=S)c1	–	–	–	–	–	·
Cc1cc(N/C=C(\C#N)S(=O)(=O)c2ccccc2Cl)nc(C)n1	–	–	–	–	–	–
CCC(C)n1c(=S)[nH]c2c(sc3ccc([N+](=O)[O-])cc32)c1=O (stereo not drawn)	9.21	–	–	–	–	–
Cc1c(Cl)c([N+](=O)[O-])nn1CCCC(=O)N1CCN(c2ccccc2)CC1	–	-5.28	–	–	–	–
CCC(Sc1nnc(-c2ccc(C)c(Cl)c2)n1CC)C(=O)Nc1nccs1 (stereo not drawn)	–	–	–	·	·	62
COc1ccccc1NC(=O)CCSc1nnc(-c2ccncc2)o1	–	–	–	–	–	–
Nc1nc2ccccc2n1CCOc1ccc(Br)cc1	–	–	–	–	–	·
CCCCc1ccc(/C=C2\C(=O)c3ccccc3C(O)=C2C(=O)OCC)cc1	–	-10.1	–	–	–	–
CCC(C)NC(=O)NCc1ccccc1F (stereo not drawn)	–	–	–	–	–	–
CCOC(=O)C1=C(CS(=O)(=O)c2ccc(Cl)cc2)NC(=O)NC1c1ccc(O)c(OC)c1 (stereo not drawn)	–	–	–	–	–	–
COc1ccc(-c2nn3c(C4CCCCC4)nnc3s2)cc1OC	–	–	–	–	–	83.4
O=C(COc1ccc(Cl)cc1Cl)Nc1ccc(CN2CCCCC2)cc1	–	–	–	–	-7.14	–
COc1cc(/C=C2\C(=N)N3N=C(S(C)(=O)=O)SC3=NC2=O)ccc1OCCOc1ccccc1C	–	–	–	–	–	–
Cc1nc2nc(C)n(-c3ccccc3)c2s1	–	–	–	·	·	71
C=CCOc1ccc(Br)cc1CNC(C)(C)C	–	–	–	–	–	–
CC[n+]1ccccc1/C=C1\Sc2ccc(C)cc2N1C	–	-8.4	–	–	–	·
CC[C@H](C)Cc1cn([C@@H](CCCCNC(=O)OC(C)(C)C)C(=O)NCCCCCCCCCCC(=O)N2CCN(C(=O)OC(C)(C)C)CC2)nn1	–	-7.07	–	·	·	·
COCc1cc(C)nc(SCc2ccc(F)cc2)c1C#N	–	–	–	–	–	–
Cc1nn(-c2ccccc2)c(Cl)c1/C=C1\SC(=S)NC1=O	–	-4.9	–	–	–	64
SMILES	MrgX1 PAM	MrgX1 antag	MrgX1 ag	RGS4 block	RGS4 pot	PHOSPHO1 block
Cc1ccc(SCc2nc3ncccn3c2Br)cc1	–	–	–	–	-7.57	–
O=C(NC1CCN(C(=O)N2CCOCC2)CC1)c1ccccc1	–	–	–	–	–	–
CCS(=O)(=O)C1=NN2C(=N)/C(=C\c3ccc(OC(=O)c4ccco4)c(Br)c3)C(=O)N=C2S1	–	–	73	–	–	–
COc1ccc(Nc2nc(-c3ccccc3F)nc3ccccc23)cc1OC	–	–	–	–	-7.2	–
CCC(=O)Nc1cc2nn(-c3ccc(C)cc3)nc2cc1C	–	–	–	–	–	63
Cc1ccccc1OCc1n[nH]c(=S)n1Cc1ccccc1	–	–	–	–	–	–
CC(C)NC(=O)CSc1nc2ccccc2n1-c1ccccc1	–	–	–	–	–	–
Cc1cc(C)c(S(=O)(=O)c2cccc(Cl)c2)c(=O)[nH]1	–	–	–	–	–	–
CC(=O)c1ccc(NC(=O)c2ccc3nc(-c4ccco4)c(-c4ccco4)nc3c2)cc1	–	-6.7	–	–	–	98
Cc1cc(Cl)c2oc(C(=O)N3CCN(C(=O)c4ccco4)CC3)c(C)c2c1	–	–	–	–	–	–
CC(=O)/C(N=Nc1cc2c(c([N+](=O)[O-])c1C)C(C)(C)CC2(C)C)=C(\C)O	9.41	–	–	–	–	–
O=C(NCCO)Nc1ccc2nc(-c3ccco3)c(-c3ccco3)nc2c1	–	–	28	·	·	–
O=C(NCc1ccco1)c1cccn2c(=O)c3cc4ccccc4cc3nc12	·	·	·	·	·	100.1
CN(C)c1ccc(/C=c2/sc3n(c2=O)NC2(c4ccccc4)N(C)C(=O)N(C)C2(c2ccccc2)N=3)cc1 (stereo not drawn)	–	–	–	–	–	–
Cc1cccc(NC(=S)NNC(=O)c2sccc2C)c1	–	–	–	–	–	80.4
O=C(C1=C[C@@H](c2ccccc2)C[C@@H](OCCCCO)O1)N1CCOCC1	–	–	–	–	–	–
COc1ccc(-n2nc([N+](=O)[O-])c(=NCCCN3CCCC3=O)n2O)cc1	–	–	–	–	–	61.2
Cc1cc(C)n(CCN(C)C(=O)C2CCC(=O)N(CCc3cccc(F)c3)C2)n1 (stereo not drawn)	–	–	–	–	–	64.0
CC(C)[C@H](NC(=O)[C@H](CCCN=C(N)N)NC(=O)NC(Cc1ccccc1)C(=O)O)C(=O)NC(C=O)CCCN=C(N)N (stereo partly drawn)	–	–	46	–	–	–
CCOC(=O)C1=C(CSc2nc3c(cc2C#N)CN(C)CC3)OC(N)=C(C#N)C1c1ccc(Cl)cc1 (stereo not drawn)	–	–	–	–	–	66.7
COc1ccc(-c2n[nH]c(=S)n2Cc2ccco2)cc1	–	–	–	–	–	101.6
O=C(CN(CC1CCCO1)C(=O)CNS(=O)(=O)c1ccc(F)cc1)NCCc1ccccc1 (stereo not drawn)	–	–	–	–	–	–
O=C1c2cccc3cc([N+](=O)[O-])cc(c23)C(=O)N1CCN1CCCC1	·	·	·	–	–	–
CCOc1ccccc1N(CC(=O)N1CCC(C)CC1)S(=O)(=O)c1ccc(C)cc1	–	–	–	–	–	–
CC(C)N(Cc1cnn(C)c1)C(=O)C1CCC(=O)N(CCc2cccc(F)c2)C1 (stereo not drawn)	–	–	–	–	–	61.0

Screening results from PubChem.
